In ChEMBL document CHEMBL2169868, “Flavone-based novel antidiabetic and antidyslipidemic agents” (J Med Chem, 2012):
Calls of active or inactive are those of the source. No cut-off for these calls is given here.

Experiments:
Assay type in all cases: functional
[1] = system: Rattus norvegicus; assay: Antidiabetic activity in sucrose loaded Wistar rat model assessed as reduction in glucose levels at 100 mg/kg, po
[2] = system: Rattus norvegicus; assay: Antihyperlipidemic activity in Triton-induced dyslipidemic Wistar rat model assessed as reduction in cholesterol level at 100 mg/kg, po; design: scale not given: the % may be the effect or the level left
Method in brief: (§1)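 Male Wistar rats, 8−10 weeks, about 160 g, fed normal pellet diet. Triton X-100 given at 400 mg/kg ip; compound given orally in 1% gum acacia. Retro-orbital blood taken 18 h after Triton and serum separated at 1500g for 10 min. TG and cholesterol measured by kit. Mean % change versus dyslipidemic control, 5 animals.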

[3] = system: Rattus norvegicus; assay: Antihyperlipidemic activity in Triton-induced dyslipidemic Wistar rat model assessed as reduction in phospholipid level at 100 mg/kg, po; design: scale not given: the % may be the effect or the level left; method in brief: as §1
[4] = system: Rattus norvegicus; assay: Antihyperlipidemic activity in Triton-induced dyslipidemic Wistar rat model assessed as reduction in triglyceride level at 100 mg/kg, po; design: scale not given: the % may be the effect or the level left; method in brief: as §1
[5] = system: Rattus norvegicus; assay: Antidiabetic activity in sucrose challenged streptozotocin-induced diabetic Sprague-Dawley rat model assessed as reduction in glucose levels at 100 mg/kg, po measured after 5 hrs; design: scale not given: the % may be the effect or the level left
[6] = system: Rattus norvegicus; assay: Antidiabetic activity in sucrose challenged streptozotocin-induced diabetic Sprague-Dawley rat model assessed as reduction in glucose levels at 100 mg/kg, po measured after 24 hrs
[7] = system: Mus musculus; assay: Antihyperglycemic activity in diabetic C57BL/KsJ db/db mouse model assessed as reduction in hyperglycemia at 25 mg/kg, po qd for 10 days; design: scale not given: the % may be the effect or the level left
Method in brief: (§2)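 db/db mice (C57BL/KsJ, 12−18 weeks, 40−50 g, glucose 200−350 mg/dL), housed at 23 ± 2.0 °C on a 12 h light cycle. Oral dosing daily for 10 days. Blood glucose checked each morning through day 9. Body weight recorded daily from day 1 to day 10. Mean % change versus vehicle, 5 mice per group; Student t test.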

[8] = system: Mus musculus; assay: Antidyslipidemic activity in diabetic C57BL/KsJ db/db mouse model assessed as reduction in plasma cholesterol level at 25 mg/kg, po qd for 10 days; design: scale not given: the % may be the effect or the level left
Method in brief: (§3)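 db/db mice (blood glucose 200−350, TG 170−250, cholesterol 170−250, HDL-C 32−40 mg/dL) dosed orally at 25 mg/kg daily for 10 days; retro-orbital blood taken on day 11 for plasma TG, cholesterol and HDL-C (and HDL-C/CHOL ratio); mean % change versus vehicle control, 5 mice per group; Student t test.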

[9] = system: Mus musculus; assay: Reduction in body weight in diabetic C57BL/KsJ db/db mouse model in hyperglycemia at 25 mg/kg, po qd for 10 days relative to untreated control; design: scale not given: the % may be the effect or the level left; method in brief: as §2
[10] = system: Mus musculus; assay: Antidyslipidemic activity in diabetic C57BL/KsJ db/db mouse model assessed as increase in plasma HDL-C/cholesterol ratio at 25 mg/kg, po qd for 10 days; method in brief: as §3
[11] = system: Mus musculus; assay: Antihyperglycemic activity in diabetic C57BL/KsJ db/db mouse model assessed as reduction in plasma insulin level in hyperglycemia at 25 mg/kg, po qd for 10 days; design: scale not given: the % may be the effect or the level left
Method in brief: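 db/db mice dosed orally every day for 10 days. On day 11, retro-orbital blood was drawn and plasma insulin measured. Mean % change versus vehicle-treated control, 5 mice per group; Student t test.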

[12] = system: Mus musculus; assay: Antidyslipidemic activity in diabetic C57BL/KsJ db/db mouse model assessed as increase in plasma HDL-cholesterol level at 25 mg/kg, po qd for 10 days; method in brief: as §3
[13] = system: Mus musculus; assay: Antihyperglycemic activity in diabetic C57BL/KsJ db/db mouse model assessed as improvement in glucose tolerance in hyperglycemia at 25 mg/kg, po qd for 10 days
Method in brief: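 Male/female C57BL/KsJ db/db mice, 12−18 weeks, 40−50 g, selected for glucose 200−350 mg/dL. Oral dosing daily for 10 days. OGTT on day 10 after an overnight fast: compound at −30 min, then 3 g/kg oral glucose at 0 min. Glucose read at 30, 60, 90 and 120 min. AUC taken versus vehicle, 5 mice per group.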

[14] = system: Mus musculus; assay: Antidyslipidemic activity in diabetic C57BL/KsJ db/db mouse model assessed as reduction in plasma triglyceride level at 25 mg/kg, po qd for 10 days; design: scale not given: the % may be the effect or the level left; method in brief: as §3

| SMILES | Activity [1] | Activity [2] [%] | Activity [3] [%] | Activity [4] [%] | Activity [5] [%] | Activity [6] | Activity [7] [%] | Activity [8] [%] | Activity [9] | Percent increase in HDL-C/cholesterol ratio vs vehicle [10] | Activity [11] [%] | Activity [12] [%] | Activity [13] [%] | Activity [14] [%] |
| --- | --- | --- | --- | --- | --- | --- | --- | --- | --- | --- | --- | --- | --- | --- |
| COc1cc(-c2cc(=O)c3ccc(OCC(O)CNC(C)(C)C)cc3o2)cc(OC)c1OC (stereo not drawn) | inactive | 24 | 26 | 28 | – | – | – | – | – | – | – | – | – | – |
| Cc1ccc(COc2cc(OCc3ccc(C)cc3)cc(-c3cc(=O)c4ccc(OCC(O)CN(C(C)C)C(C)C)cc4o3)c2)cc1 (stereo not drawn) | 15.7% | 10.1 | 4.67 | 12.1 | 12.2 | inactive | – | – | – | – | – | – | – | – |
| CN(CCOc1ccc(CC2SC(=O)NC2=O)cc1)c1ccccn1 (stereo not drawn) [ROSIGLITAZONE] | – | – | – | – | – | – | 54.3 | 32.6 | -18.3% | 108.7 | 40.5 | 6.98 | 49.5 | 24.5 |
| CN(C)C(=N)NC(=N)N [METFORMIN] | 22.1% | 4.2 | 6.2 | 5.9 | 24.3 | 19.4% | – | – | – | – | – | – | – | – |
| CC(C)NCC(O)COc1ccc2c(=O)cc(-c3cc(OCc4cc(Cl)cc(Cl)c4)cc(OCc4cc(Cl)cc(Cl)c4)c3)oc2c1 (stereo not drawn) | 32.7% | 22.2 | 11.8 | 26 | 22.1 | 16.2% | – | – | – | – | – | – | – | – |
| Cc1ccccc1COc1cc(OCc2ccccc2C)cc(-c2cc(=O)c3ccc(OCC(O)CNC(C)(C)C)cc3o2)c1 (stereo not drawn) | 39.1% | 22.3 | 12.6 | 28.2 | 23.2 | 17.2% | – | – | – | – | – | – | – | – |
| O=c1cc(-c2cc(OCc3ccccc3)cc(OCc3ccccc3)c2)oc2cc(OCC(O)CN3CCN(c4ccccc4)CC3)ccc12 (stereo not drawn) | – | 24 | 21 | 17 | 14.3 | – | – | – | – | – | – | – | – | – |
| COc1ccc(-c2cc(=O)c3ccc(OCC(O)CNC(C)C)cc3o2)cc1OC (stereo not drawn) | 23.9% | – | – | – | 13.8 | 6.83% | – | – | – | – | – | – | – | – |
| CC(C)(C)NCC(O)COc1ccc2oc(-c3ccc(OCc4ccccc4)c(OCc4ccccc4)c3)cc(=O)c2c1 (stereo not drawn) | 21.8% | 21 | 12 | 17 | – | 0.36% | – | – | – | – | – | – | – | – |
| CC(C)(C)NCC(O)COc1ccc2c(=O)cc(-c3cc(OCc4cc(Cl)cc(Cl)c4)cc(OCc4cc(Cl)cc(Cl)c4)c3)oc2c1 (stereo not drawn) | 25.9% | 8.93 | 12.2 | 11.3 | 14.2 | inactive | – | – | – | – | – | – | – | – |
| CC(C)NC[C@@H](O)COc1ccc2c(=O)cc(-c3cc(O)cc(O)c3)oc2c1 | – | – | – | – | – | – | 28.2 | 11.2 | inactive | 16.6 | 9.1 | 3.59 | 22.4 | 14.1 |
| Cc1ccccc1COc1cc(OCc2ccccc2C)cc(-c2cc(=O)c3ccc(OCC(O)CNC(C)C)cc3o2)c1 (stereo not drawn) | 4.65% | 13.5 | 24.1 | 26.2 | – | – | – | – | – | – | – | – | – | – |
| COc1cc(-c2cc(=O)c3ccc(OCC(O)CN4CCN(c5ccccc5)CC4)cc3o2)cc(OC)c1OC (stereo not drawn) | – | 19 | 8 | 23 | 2.36 | 0.24% | – | – | – | – | – | – | – | – |
| CC(C)(C)NCC(O)COc1ccc2c(=O)cc(-c3cc(O)cc(O)c3)oc2c1 (stereo not drawn) | – | 17 | 4 | 16 | – | – | – | – | – | – | – | – | – | – |
| COc1cc(-c2cc(=O)c3ccc(OCC(O)CNC(C)C)cc3o2)cc(OC)c1OC (stereo not drawn) | 20.7% | 18 | 16 | 19 | – | – | – | – | – | – | – | – | – | – |
